This is an account of results in article PMC10663723 (RSC Advances, 2023).

In brackets after ≈: the same amount, converted by molar mass.

The subject of data set [1] is triple-negative breast cancer cells (MDA-MB-231). Briefly: MTT cell viability assay, MDA-MB-231 cells. In kind it is cell-based, human. The following applies: CC50 HFF / EC50 MDA-MB-231. In a few lines: (§1)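 Cells plated at 10000/well in DMEM with 10% FBS and incubated 20 h at 37 °C, 5% CO2. Test compound (20 mg mL−1 DMSO stock, diluted in medium) was applied at 0.1–100 μg mL−1 for 48 h; 0.5% final DMSO served as vehicle control. MTT (0.5 mg mL−1) was added for 4 h at 37 °C in the dark, formazan was dissolved in DMSO, and absorbance was read at 570 nm.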
For orientation: Tetrazolium assays rely on reduction of a dye to a coloured formazan, in cell work by metabolically active cells.

For the next data set, the system named is lung cancer cells (A549). Nature of the data set: MTT cell viability assay, A549 cells. Type of data set: cell-based, human. The essentials: as §1
For data set [2], the system named is cervical cancer cells (HeLa). Briefly: MTT cell viability assay, HeLa cells. In kind it is cell-based. The following applies: Homo sapiens, 48 h, read-out: EC50, HeLa. In a few lines: as §1
Data set [3] can be described thus: MTT cell viability assay, HFF cells. In kind it is cell-based. The following applies: human, HFF cells (non-cancer human foreskin fibroblasts). The essentials:
as §1

The EC50 is the concentration at which the effect is half-maximal. Broadly, the CC50 is the concentration that lowers cell viability or growth by half. Lower therefore signals greater toxicity to the cells.

On to `COc1cccc2c1C(=O)c1c(O)c3c(c(O)c1C2=O)C[C@@](O)(C(=O)CO)C[C@@H]3O[C@H]1C[C@H](N)[C@H](O)[C@H](C)O1` [doxorubicin], for which the “SI (selectivity index) MDA-MB-231 with respect to HFF cells” value in data set [1] was 2.73. In the data set with lung cancer cells (A549) (CC50 HFF / EC50 A549), the “SI (selectivity index) A549 with respect to HFF cells” value turned out to be 2.83. Also, the EC50 in the data set with lung cancer cells (A549) (Homo sapiens, A549, 48 h, read-out: EC50, A549) was 2.68 µg/mL (≈ 4.93 µM); in data set [2], 1.69 µg/mL (≈ 3.11 µM). In data set [3], this molecule gave a CC50 at 48 h of 8.96 µg/mL (≈ 16.5 µM).
